The text below walks through data of ChEMBL document CHEMBL1944512, “Discovery of a novel chemotype of potent human ENaC blockers using a bioisostere approach. Part 1: quaternary amines” (Bioorg Med Chem Lett, 2012).

Data set [1] in a line: Inhibition of human ENaC in HBE cells by short-circuit current technique. Format: cell-based.
Data set [2] in a line: Inhibition of guinea pig ENaCbeta1/gamma1 expressed in FRT cells by short-circuit current technique. The class given is cell-based. As to conditions: Cavia porcellus. In outline: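 Fischer rat thyroid cells transiently infected with guinea-pig ENaC were used to measure channel blockade, and the value is reported as an IC50.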
The next data set concerns Cavia porcellus. Nature of the data set: Blockade of tracheal potential difference in it dosed Dunkin Hartley guinea pig at 1hr. The conditions noted are these: Trachea. Format: functional.
A short description of data set [3]: Permeability from apical to basal side of human Caco2 cells. Format: ADME, cell-based. As to conditions: Caco-2, read-out: permeability. On the technique in general: Caco-2 cells form a polarised layer with tight junctions and transporters.
Data set [4] can be described thus: Permeability from basal to apical side of human Caco2 cells. The class given is ADME, cell-based. As to conditions: Caco-2, read-out: permeability.
Data set [5] deals with T1, Voltage-gated inwardly rectifying potassium channel KCNH2 (Homo sapiens, UniProt Q12809). In words: Binding affinity to human ERG channel.
Data set [6] has as its target T1, Voltage-gated inwardly rectifying potassium channel KCNH2. In words: Inhibition of human ERG channel by patch clamp assay. In general terms: Patch clamp records ionic current or voltage across a cell membrane.
The subject of another data set is HBE. In words: Inhibition of human ENaC in HBE cells at 30 uM by short-circuit current technique. The class given is cell-based.
Data set [7] is described as follows: Thermodynamic solubility of the compound at pH 1 after 24 hrs of post-equilibriation by shake-flask method. Format: physicochemical. As to conditions: buffer, read-out: Therm_solubility.
The nature of data set [8]: Thermodynamic solubility of the compound at pH 4 after 24 hrs of post-equilibriation by shake-flask method. Format: physicochemical. The conditions noted are these: buffer, read-out: Therm_solubility.
Data set [9] in a line: Thermodynamic solubility of the compound at pH 6.8 after 24 hrs of post-equilibriation by shake-flask method. Format: physicochemical. The conditions noted are these: buffer, read-out: Therm_solubility.
Data set [10] can be described thus: Thermodynamic solubility of the compound at pH 9 after 24 hrs of post-equilibriation by shake-flask method. Format: physicochemical. As to conditions: buffer, read-out: Therm_solubility.
The species named for the next data set is Homo sapiens. In words: Ratio of amiloride IC50 to compound IC50 for human ENaC.

T1 sequence (Q12809 whole entry): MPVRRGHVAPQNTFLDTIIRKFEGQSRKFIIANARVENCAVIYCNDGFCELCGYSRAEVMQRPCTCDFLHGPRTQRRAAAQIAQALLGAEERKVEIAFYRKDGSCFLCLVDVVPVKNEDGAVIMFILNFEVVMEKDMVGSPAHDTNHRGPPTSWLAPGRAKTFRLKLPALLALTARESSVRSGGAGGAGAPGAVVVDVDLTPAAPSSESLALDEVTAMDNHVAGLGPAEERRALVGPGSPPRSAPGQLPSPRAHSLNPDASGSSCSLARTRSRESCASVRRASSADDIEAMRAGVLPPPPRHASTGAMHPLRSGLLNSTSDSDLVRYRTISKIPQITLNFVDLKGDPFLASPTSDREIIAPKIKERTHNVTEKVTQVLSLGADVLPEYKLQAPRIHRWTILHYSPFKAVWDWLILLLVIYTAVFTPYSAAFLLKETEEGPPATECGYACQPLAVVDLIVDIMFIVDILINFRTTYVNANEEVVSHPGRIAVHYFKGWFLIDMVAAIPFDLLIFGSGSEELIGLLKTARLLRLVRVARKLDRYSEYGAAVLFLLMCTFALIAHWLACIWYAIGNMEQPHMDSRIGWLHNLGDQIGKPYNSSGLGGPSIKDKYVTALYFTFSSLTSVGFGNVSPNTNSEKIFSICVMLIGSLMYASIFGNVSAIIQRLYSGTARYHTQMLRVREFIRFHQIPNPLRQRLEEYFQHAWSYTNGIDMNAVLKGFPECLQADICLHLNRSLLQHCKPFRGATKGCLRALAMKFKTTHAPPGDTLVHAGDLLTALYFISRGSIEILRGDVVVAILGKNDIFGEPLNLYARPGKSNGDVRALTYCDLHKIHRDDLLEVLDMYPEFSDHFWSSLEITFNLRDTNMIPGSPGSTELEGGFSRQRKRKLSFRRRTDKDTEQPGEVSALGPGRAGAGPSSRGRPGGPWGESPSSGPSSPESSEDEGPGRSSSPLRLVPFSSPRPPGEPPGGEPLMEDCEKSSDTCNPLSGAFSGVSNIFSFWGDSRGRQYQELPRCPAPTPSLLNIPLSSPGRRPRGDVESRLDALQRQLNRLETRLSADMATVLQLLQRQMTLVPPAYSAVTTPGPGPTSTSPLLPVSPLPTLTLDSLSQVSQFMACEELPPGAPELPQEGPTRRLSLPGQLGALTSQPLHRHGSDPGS

What is called IC50 is the concentration at which inhibition is half-maximal. Low values mean greater potency, high ones weaker potency. Turning to `C[N+](C)(CCCCCNC(=O)c1ccc(Cl)cc1)CCNC(=O)c1nc(Cl)c(N)nc1N`, in [1], the IC50 is 750 nM.
As usually defined, the ED50 is the midpoint of the dose-response relation. Low readings indicate greater potency, high ones weaker potency. As to `N=C(N)NC(=O)c1nc(Cl)c(N)nc1N` [AMILORIDE], the IC50 in [1] was determined as 220 nM; in [2] it was 540 nM. This molecule showed an ED50 in the data set on Cavia porcellus of 0.016 mg/kg.
As for `COc1ccc(CCC[N+](CCCc2ccc(OC)cc2)(CCCc2ccc(OC)cc2)CCNC(=O)c2nc(Cl)c(N)nc2N)cc1`, the IC50 in [1] worked out at 37 nM.
Turning to `C[N+](C)(CCNC(=O)c1ccc(Cl)cc1)CCNC(=O)c1nc(Cl)c(N)nc1N`, half-maximal inhibition in data set [1] (IC50) required 1660 nM.
The molecule `Cc1ccc(CC(=O)NCCCC[N+](C)(C)CCNC(=O)c2nc(Cl)c(N)nc2N)cc1` registered an IC50 in data set [1] of 750 nM.
As to `C[N+](C)(CCCCNC(=O)Cc1ccc(OCc2ccccc2)cc1)CCNC(=O)c1nc(Cl)c(N)nc1N.[Br-]`, the IC50 in [1] worked out at 60 nM; in data set [5], 330 nM; in data set [6], 10800 nM. Moreover, the Papp A→B in data set [3] stood at 3.33 ×10⁻⁶ cm/s. In data set [4], the Papp B→A amounted to 2.55 ×10⁻⁶ cm/s.
For `C[N+](C)(CCCNS(=O)(=O)c1ccc(Cl)cc1)CCNC(=O)c1nc(Cl)c(N)nc1N`, 290 nM corresponded to half-maximal inhibition in data set [1] (IC50).
As to `C[N+](C)(CCCCNC(=O)CCc1ccc(OCc2ccccc2)cc1)CCNC(=O)c1nc(Cl)c(N)nc1N`, it took 80 nM to reach half-maximal inhibition in data set [1] (IC50).
For the molecule `C[N+](C)(CCCCNS(=O)(=O)c1ccc(Cl)cc1)CCNC(=O)c1nc(Cl)c(N)nc1N`, the half-maximal inhibitory concentration (IC50) in data set [1] was determined as 250 nM.
In data set [1], `C[N+](C)(CCCCNC(=O)Cc1ccc(Cl)cc1)CCNC(=O)c1nc(Cl)c(N)nc1N` showed an IC50 of 720 nM.
Still for that read-out and setting: to `C[N+](C)(CCCCNC(=O)Cc1ccccc1)CCNC(=O)c1nc(Cl)c(N)nc1N` belongs 950 nM; to `CN(C)CCN(C)C(=O)c1nc(Cl)c(N)nc1N`, above 30000 nM; to `C[N+](C)(CCCCNC(=O)c1ccccc1)CCNC(=O)c1nc(Cl)c(N)nc1N`, 1230 nM.
`C[N+](C)(CCCNC(=O)c1ccc(Cl)cc1)CCNC(=O)c1nc(Cl)c(N)nc1N`: inhibition in [1] was half-maximal at 740 nM (IC50).
In [1], `C[N+](C)(CCCCNC(=O)c1ccc(Cl)cc1)CCNC(=O)c1nc(Cl)c(N)nc1N` yielded an IC50 of 510 nM.
By inhibition is commonly meant the drop in the measured response relative to a control, in per cent. Read a high inhibition as strong suppression. The molecule `CN(C)CCCCNC(=O)c1nc(Cl)c(N)nc1N` returned an inhibition with HBE below 60%.
`C[N+](C)(CCCCCNS(=O)(=O)c1ccc(Cl)cc1)CCNC(=O)c1nc(Cl)c(N)nc1N`: the IC50 in data set [1] came out at 960 nM.
For `COc1ccc(CCC[N+](C)(CCCc2ccc(OC)cc2)CCNC(=O)c2nc(Cl)c(N)nc2N)cc1.[Br-]`, inhibition in data set [1] was half-maximal at 13 nM (IC50). For the same molecule, the solubility thermodynamic at 24 h in data set [7] worked out at 600 µg/mL; in data set [8], 500 µg/mL; in data set [9], 900 µg/mL; in data set [10], 1000 µg/mL. For the same molecule, the Ratio IC50 in the data set listed under Homo sapiens came out at 100.
For the molecule `COc1ccc(CCC[N+](C)(C)CCNC(=O)c2nc(Cl)c(N)nc2N)cc1.[Br-]`, the IC50 in data set [1] turned out to be 270 nM; in data set [2], 180 nM. The solubility thermodynamic at 24 h was determined as 4800 µg/mL in data set [7], 4900 µg/mL in data set [8], 5000 µg/mL in data set [9] and 4700 µg/mL in data set [10]. The 50% effect level with Cavia porcellus (ED50) was put at a dose of 0.044 mg/kg. The Papp A→B in [3] was found to be 0.93 ×10⁻⁶ cm/s. Besides, in [4], the Papp B→A came out at 1.67 ×10⁻⁶ cm/s.
In turn, `C[N+](C)(CCCCNC(=O)CCc1ccc(Cl)cc1)CCNC(=O)c1nc(Cl)c(N)nc1N` registered an IC50 in [1] of 160 nM.
Still for that read-out and setting: as for `NCCNC(=O)c1nc(Cl)c(N)nc1N`, the figure is 3970 nM; as for `Cc1ccc(CCC(=O)NCCCC[N+](C)(C)CCNC(=O)c2nc(Cl)c(N)nc2N)cc1`, 590 nM; as for `Cc1ccc(C(=O)NCCCC[N+](C)(C)CCNC(=O)c2nc(Cl)c(N)nc2N)cc1`, 880 nM.
For the molecule `CN(C)CCCNC(=O)c1nc(Cl)c(N)nc1N`, 17400 nM corresponded to half-maximal inhibition in data set [1] (IC50).
Still for that read-out and setting: as for `CNCCNC(=O)c1nc(Cl)c(N)nc1N`, the figure is 4570 nM.
In the case of `C[N+](C)(CCNC(=O)c1nc(Cl)c(N)nc1N)CCNS(=O)(=O)c1ccc(Cl)cc1`, the IC50 in [1] worked out at 1120 nM.
The molecule `CN(C)CCNC(=O)c1nc(Cl)c(N)nc1N` came in with an IC50 in [1] of 4780 nM.
In [1], `N/C(=N\C(=O)c1nc(Cl)c(N)nc1N)NCc1ccccc1` [BENZAMIL] yielded an IC50 of 20 nM.
Molecule `C[N+](C)(CCCCNC(=O)CCc1ccccc1)CCNC(=O)c1nc(Cl)c(N)nc1N` gave an IC50 in [1] of 910 nM.
Same read-out and setting: as for `C[N+](C)(C)CCNC(=O)c1nc(Cl)c(N)nc1N`, the figure is 5810 nM.
